Source: paper PMC9720522 (Food Chemistry: X, 2022)
Values after ≈ are worked out from the molar mass of the structure shown.

Legend:
[1] = test system: mAb against AZN (35D1D2); assay: indirect competitive ELISA; type: binding, mouse; conditions: ic-ELISA; for Cross-reactivity: CR = IC50 of AZN / IC50 of related analyte × 100; for IC50: coating antigen 0.23 and mAb 0.38 µg/mL
[2] = test system: anti-AZN mAb; assay: indirect ICA; type: binding, mouse; conditions: pork extract; strip reader standard curve
In short: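 AZN standard spiked into treated pork samples at 8, 4, 2, 1, 0.5, 0.25 and 0 ng/g. A set amount of mAb is added to the sample well and held 5 min at room temperature before strip insertion. The T line is AZL-SA-OVA, the C line mouse IgG, and the conjugate pad AuNP-goat anti-mouse IgG.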

In the case of `O=C(CCCN1CCN(c2ccccn2)CC1)c1ccc(F)cc1` [AZN, Azaperone], the Cross-reactivity [1] is reported as 100%, the IC50 [1] is reported as 0.35 ng/mL (≈ 1.07 nM) and the “IC50, indirect ICA” value [2] is reported as 0.74 ng/g.

`CC(C)NCC(O)COc1cccc2[nH]c3ccccc3c12` (stereo not drawn) [CAR, carazolol] was tested, and the Cross-reactivity [1] was less than 0.035% and the IC50 [1] was “˃1000 ng/mL”.

`CN(C)CCCN1c2ccccc2Sc2ccc(Cl)cc21` [CHL, Chlorpromazine] was tested, and the Cross-reactivity [1] was less than 0.035% and the IC50 [1] was “˃1000 ng/mL”.

In the case of `O=C(CCCN1CC=C(n2c(=O)[nH]c3ccccc32)CC1)c1ccc(F)cc1` [DRO, Droperidol], the Cross-reactivity [1] is reported as less than 0.035% and the IC50 [1] is reported as “˃1000 ng/mL”.

`O=C(CCCN1CCC(O)(c2ccc(Cl)cc2)CC1)c1ccc(F)cc1` [HAL, haloperidol] showed a Cross-reactivity [1] of less than 0.035%.

For `Cc1cccc(C)c1N=C1NCCCS1` [XYL, xylazine], the Cross-reactivity [1] was less than 0.035% and the IC50 [1] was “˃1000 ng/mL”.
